Consider 1 molecule from ChEMBL document CHEMBL4480390, “Cink4T, a quinazolinone-based dual inhibitor of Cdk4 and tubulin polymerization, identified via ligand-based virtual screening, for efficient anticancer therapy” (Eur J Med Chem, 2019).

Calls of active or inactive are those of the source. The rule behind the calls is not given here.

Experiment [1] deals with T1, Cytochrome P450 1B1 (Homo sapiens, UniProt Q16678).
T1 sequence (Q16678 whole entry): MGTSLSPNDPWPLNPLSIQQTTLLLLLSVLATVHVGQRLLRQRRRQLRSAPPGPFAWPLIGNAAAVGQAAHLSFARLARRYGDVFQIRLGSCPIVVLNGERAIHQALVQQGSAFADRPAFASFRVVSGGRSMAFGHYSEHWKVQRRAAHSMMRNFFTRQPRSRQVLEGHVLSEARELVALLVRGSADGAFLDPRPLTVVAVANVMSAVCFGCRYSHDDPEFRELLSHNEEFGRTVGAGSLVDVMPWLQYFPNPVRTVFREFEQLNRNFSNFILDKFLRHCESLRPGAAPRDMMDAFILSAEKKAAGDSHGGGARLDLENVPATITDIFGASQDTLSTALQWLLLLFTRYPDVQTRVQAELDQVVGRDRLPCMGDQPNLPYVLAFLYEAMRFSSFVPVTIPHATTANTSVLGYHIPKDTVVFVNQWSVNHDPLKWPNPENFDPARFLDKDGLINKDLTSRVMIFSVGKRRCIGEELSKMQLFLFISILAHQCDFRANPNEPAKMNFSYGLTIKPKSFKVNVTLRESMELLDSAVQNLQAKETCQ
Put plainly: Inhibition of recombinant human CYP1B1 expressed in baker's yeast-derived microsomes using 7-ethoxyresorufin as substrate by fluorescence assay.

In experiment [2] the target is Cyclin-dependent kinase 4/cyclin D1 (Homo sapiens) (UniProt P11802+P24385). Nature of the experiment: Inhibition of CDK4/cyclin D1 in human T47D cells assessed as reduction in phosphorylation of pRb at Ser795 residues at 0.75 to 1.5 uM measured after 18 hrs by Western blot analysis. The class given is cell-based. The method, boiled down: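 T47D cells left untreated or treated 18 h at 0.75 or 1.5 µM. Western blots probed with phospho-specific pRb antibodies (Ser780, Ser795, Ser807/811) and a total-pRb antibody; HRP-conjugated secondary for detection.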

In experiment [3] the test system is T47D. Nature of the experiment: Cell cycle arrest in human T47D cells assessed as increase in accumulation at S phase at 0.75 uM treated 18 hrs post serum-starvation measured after 18 hrs in presence of fresh medium containing FBS by propidium iodide staining based flow cytometry relative to control. The class given is functional. (In general: In flow cytometry, cells or beads pass a laser one at a time.)

Experiment [4] has as its system Calu-1. Put plainly: Cell cycle arrest in human Calu1 cells assessed as accumulation at G0/G1 phase at 1.8 uM treated 18 hrs post serum-starvation measured after 18 hrs in presence of fresh medium containing FBS by propidium iodide staining based flow cytometry (reference value: 69.2%). The class given is functional.
The subject of experiment [5] is MDA-MB-468. Put plainly: Cell cycle arrest in human MDA-MB-468 cells assessed as accumulation at sub-G1 phase at 10.85 uM measured after 18 hrs by propidium iodide staining based flow cytometry relative to control. The class given is functional.
Experiment [6] relates to A549. Nature of the experiment: Cell cycle arrest in human A549 cells assessed as accumulation at G0/G1 phase at 0.8 uM measured after 18 hrs by propidium iodide staining based flow cytometry (reference value: 58%). The class given is functional.
For experiment [7], the system named is A549. Put plainly: Cell cycle arrest in human A549 cells assessed as ratio of G1 to S phase at 1.6 uM treated 32 hrs post mimosine addition measured after 18 hrs in presence of fresh medium by propidium iodide staining based flow cytometry (reference value: 2.5). The class given is functional.
Experiment [8] concerns A549. Put plainly: Cell cycle arrest in human A549 cells assessed as accumulation at S phase at 1.6 uM treated 32 hrs post mimosine addition measured after 18 hrs in presence of fresh medium by propidium iodide staining based flow cytometry (reference value: 23%). The class given is functional.
In experiment [9] the test system is A549. Nature of the experiment: cells. Conditions: Homo sapiens, A549, 72 h.

For the molecule `O=C(COc1ccc(-c2nc3ccccc3c(=O)[nH]2)cc1)Nc1cccc(Cl)c1`, in [1], the IC50 was more than 5000 nM. Besides, the inhibition entry in [2] was “Active”. Further, the Activity in experiment [3] worked out at 2.13%; in experiment [4], 88%; in experiment [5] it was 0%; in experiment [6], 65%; in experiment [8], 18%. Further, the Ratio in experiment [7] was 0.6. This molecule had a half-maximal effective concentration (EC50) in experiment [9] of 800 nM.

In general, IC50 refers to the midpoint of a concentration-inhibition curve. One may read the EC50 as the midpoint of the concentration-response curve. Higher therefore signals a need for much substance.
